Data on five compounds can be found in ChEMBL document CHEMBL1142947, “Gallium(III) and iron(III) complexes of alpha-N-heterocyclic thiosemicarbazones: synthesis, characterization, cytotoxicity, and interaction with ribonucleotide reductase” (J Med Chem, 2007).

Molecules are shown by their SMILES.

A short description of assay [1]: Cytotoxicity against human SKBR3 cells after 96 hrs by MTT assay. The class given is cell-based. To be noted: SK-BR-3, 96 h. The method, boiled down:
(§1)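 Adherent cells grown in MEM with 10% heat-inactivated FBS, 1 mM sodium pyruvate, 4 mM L-glutamine and nonessential amino acids at 37 °C, 5% CO2. Seeded at 4 × 10^3 cells/well and preincubated 24 h. Exposed 96 h to DMSO stocks serially diluted in medium (DMSO ≤0.5%). MTT added for 4 h, formazan dissolved in DMSO, read at 550 nm (ref 690 nm). IC50 interpolated from T/C curves; ≥3 independent experiments, six cultures per concentration.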

The test system of another assay is 41M. Nature of the assay: Cytotoxicity against human 41M cells after 96 hrs by MTT assay. The class given is cell-based. The method, boiled down: as §1
Assay [2] addresses T1, Ribonucleoside-diphosphate reductase subunit M2 (Mus musculus) (UniProt P11157).
T1 sequence (whole entry): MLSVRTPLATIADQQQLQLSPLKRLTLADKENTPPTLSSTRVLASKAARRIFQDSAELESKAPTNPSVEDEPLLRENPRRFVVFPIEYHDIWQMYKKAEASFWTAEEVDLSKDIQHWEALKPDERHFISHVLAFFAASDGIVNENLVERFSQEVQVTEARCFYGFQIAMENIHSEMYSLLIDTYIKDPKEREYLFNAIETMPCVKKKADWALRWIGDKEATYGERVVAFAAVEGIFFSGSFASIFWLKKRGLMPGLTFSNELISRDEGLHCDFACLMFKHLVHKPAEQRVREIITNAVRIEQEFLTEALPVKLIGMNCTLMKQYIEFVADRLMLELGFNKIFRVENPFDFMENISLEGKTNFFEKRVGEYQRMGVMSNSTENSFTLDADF
The assay is described as follows: Effect on mouse ribonucleotide reductase R2 protein measured by tyrosyl radical concentration in aerobic condition at 30-33 µM, 298 K after 15 mins.

The target of assay [3] is T1, Ribonucleoside-diphosphate reductase subunit M2 (Mus musculus). The assay is described as follows: Effect on mouse ribonucleotide reductase R2 protein measured by tyrosyl radical concentration in anaerobic condition at 3 mM, 298 K after 1 min. An outline of the steps: (§2)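 Run in an anaerobic tent with argon-bubbled, vacuum-degassed buffer (50 mM Tris/HCl pH 7.6, 100 mM KCl) and solutions. Protein degassed and diluted to a final 30 µM R2 monomer with 30 µM compound (from 3 mM stocks), 1% DMSO and 1 mM DTT freshly prepared. Incubated at 298 K for 1, 15 and 1005 min total; tyrosyl radical measured by EPR at 77 K.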

For assay [4] the target is unchanged. Nature of the assay: Effect on mouse ribonucleotide reductase R2 protein measured by tyrosyl radical concentration in aerobic condition at 3 mM, 298 K after 1 min. An outline of the steps:
(§3)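 Reconstituted purified mouse R2 diluted to 30 µM monomer in 50 mM Tris/HCl pH 7.6, 100 mM KCl. Compound added from 3 mM stock (DMSO, or water for nitrates) to a final 30–33 µM (1:1 with monomer), about 1% DMSO, plus 1 mM DTT, under air at 298 K. Samples frozen in liquid nitrogen after each incubation; tyrosyl radical quantified by X-band EPR at 40 K.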

Assay [5] has the same target. The assay is described as follows: Effect on mouse ribonucleotide reductase R2 protein measured by tyrosyl radical concentration in anaerobic condition at 3 mM, 298 K after 1005 mins. An outline of the steps: as §2
Assay [6] shares this target. Nature of the assay: Effect on mouse ribonucleotide reductase R2 protein measured by tyrosyl radical concentration in anaerobic condition at 3 mM, 298 K after 15 mins. An outline of the steps: as §2
For assay [7] the target is unchanged. The assay is described as follows: Effect on mouse ribonucleotide reductase R2 protein measured by tyrosyl radical concentration in aerobic condition at 3 mM, 298 K after 1005 mins. An outline of the steps: as §3

Consider `C/C(=N\NC(=S)N1CCCCC1)c1cnccn1`, for which the half-maximal inhibitory concentration (IC50) in assay [1] was determined as 2.2 nM; in the assay with 41M, 0.41 nM.

With `C/C(=N\NC(=S)N1CCCC1)c1ccccn1`, the 50% inhibitory concentration (IC50) was determined as 3.1 nM in assay [1] and 0.36 nM in the assay on 41M.

On to `C/C(=N\NC(=S)N1CCCC1)c1cnccn1`, for which the concentration for half-maximal inhibition (IC50) in assay [1] was found to be 5 nM; in the assay on 41M, 1.1 nM.

For `C/C(=N\NC(=S)N(C)C)c1cnccn1`, the results for the 50% inhibitory concentration (IC50) (in assay [1]; with 41M) were 1.4 nM and 0.073 nM, respectively.

On to `C/C(=N\NC(=S)N(C)C)c1ccccn1`, for which the IC50 was 2.7 nM in assay [1] and 0.22 nM with 41M. Further, the Activity came to 7 µM in assay [2]; 8.5 µM in assay [3]; 17.2 µM in assay [4]; 0 µM in assay [5]; 0 µM in assay [6]; 0.5 µM in assay [7].

A word on the IC50: it is the concentration needed to halve the response being measured. Higher therefore signals weaker potency in that assay.
